In the library only some 2.5% were active in any assay of this set; here they are far more common.
HTRA1 inh – blocks human HTRA1 serine peptidase. recombinant HTRA1, FP-rhodamine activity-based probe, fluorescence polarization. inhibition, % at 5.96 µM. Q92743. 0.5% of 340,000 active. AID 504803; in the data active = inhibition above about 36%;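 also: 0% = enzyme with DMSO and 100% = wells lacking enzyme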
ABHD4 inh – ABHD4 (mouse) inhibition, primary FP screen. purified mABHD4, FP-Rh probe fluorescence polarization. inhibition, % at 8.92 µM. 0.54% of 370,000 active;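 active = inhibition exceeding the mean over every tested compound plus 3 SD, cut at about 30% in these data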;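 also: 0% = plate median of compound wells and 100% = S159A mutant with DMSO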
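Assay system: mouse ABHD4 enzyme, wild type / Also added: fluorescent activity-based probe FP-Rh / Doses: single nominal dose of 8.92 µM, 0.89% DMSO final / Timing: 45 min compound pre-incubation plus 60 min probe step, 25 °C / Signal: FP readout, ex 525 nm / em 598 nm / Control set: S159A mutant/DMSO as 100%, compound-well median as 0%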
TCR-CD3 inh – human TCR-CD3 binding inhibition; TAMRA-labeled TCR probe fluorescence, biochemical; inhibition, % at 9.4 µM; 0.37% of 360,000 active;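 also: recombinant mutant TCR 2C K166C tagged with TAMRA read by polarization; 0% = receptor in buffer alone and 100% = receptor with positive control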
SIAE primary – human SIAE inhibition, primary screen. inhibition, % at 9.66 µM. SIAE FP-Rh probe binding, fluorescence polarization. AID 1053197. Q9HAT2. 0.69% of 370,000 active;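 active = inhibition above a cutoff: mean of compounds within the control limits plus 3 SD of those, cut at about 17% in these data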;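 also: 0% = plate median of compound wells and 100% = probe without SIAE protein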
Target sequence (Q9HAT2 whole entry, looked up): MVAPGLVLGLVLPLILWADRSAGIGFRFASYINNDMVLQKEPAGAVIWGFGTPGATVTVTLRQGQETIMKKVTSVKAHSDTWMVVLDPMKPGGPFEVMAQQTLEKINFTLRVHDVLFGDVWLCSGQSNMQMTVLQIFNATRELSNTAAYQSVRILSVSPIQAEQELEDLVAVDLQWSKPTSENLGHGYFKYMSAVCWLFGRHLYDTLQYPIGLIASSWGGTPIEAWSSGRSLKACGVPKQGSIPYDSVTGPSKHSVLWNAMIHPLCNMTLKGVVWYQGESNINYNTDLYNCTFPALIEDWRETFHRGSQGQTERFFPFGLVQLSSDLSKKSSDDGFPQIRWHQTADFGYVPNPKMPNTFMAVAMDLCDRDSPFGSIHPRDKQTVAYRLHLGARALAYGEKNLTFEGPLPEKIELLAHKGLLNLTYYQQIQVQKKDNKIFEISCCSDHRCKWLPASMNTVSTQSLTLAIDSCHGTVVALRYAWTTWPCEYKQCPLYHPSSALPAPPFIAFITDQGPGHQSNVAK
PRMT1 FP inh – PRMT1 (human) inhibition, primary screen. recombinant PRMT1, activity-based probe fluorescence polarization. Q99873. inhibition, % at 2.79 µM. 1.3% of 370,000 active;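 active = inhibition above about 21% made by adding two undisclosed values, limit read from the data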
BSA TAMRA ctr – interferes with TAMRA-BSA probe, flagging TCR-CD3 hits | 10% of 1,200 active | shares compounds with TCR-CD3 inh | inhibition, % at 9.4 µM | AID 652035 | TAMRA-labeled BSA probe fluorescence counterscreen; in the data active = inhibition above about 23%;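 also: 0% = buffer low control and 100% = reference high control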
TCR-CD3 conf – TCR-CD3 interaction inhibition, confirmation; shares compounds with TCR-CD3 inh; TAMRA-labeled TCR probe fluorescence binding assay; inhibition, % at 9.4 µM; 48% of 1,200 active
Numbers without * were called inactive. Rule as the data show it, unless noted: active = inhibition above about 19%; inactive = the rest.

For Cc1nn(-c2ccccc2)c(N2CCCC2)c1/C=N/NC(=S)Nc1cc(C(F)(F)F)ccc1Cl the results were HTRA1 inh -5.2, ABHD4 inh 5.8, TCR-CD3 inh 3.6, SIAE primary 7.6 and PRMT1 FP inh -0.1.
For CN1CCc2c(c3ccccc3n2Cc2ccccc2)C1 the results were HTRA1 inh -2.9, ABHD4 inh -6.7, TCR-CD3 inh -6.9, SIAE primary 7.1, PRMT1 FP inh -2.2, BSA TAMRA ctr 1.9 and TCR-CD3 conf 3.2.
`CN1[C@H](Cc2ccccc2)COc2cccc(N3CCCC3)c2S1(=O)=O` gave ABHD4 inh -0.9, SIAE primary 1.8 and PRMT1 FP inh 1.4.
For CCC(C)[C@@H](C(=O)OC)N(Cc1cn(Cc2ccccc2)nn1)S(=O)(=O)c1ccccc1Br (stereo not given in full) the results were ABHD4 inh -3.9, SIAE primary 2.5 and PRMT1 FP inh -1.3.
Screening COc1ccc(C2=NOC(C)(c3nnc(-c4ccc(Cl)cc4)o3)C2)cc1 (stereo not given) returned HTRA1 inh -15.5, ABHD4 inh -6.8, TCR-CD3 inh 33.6*, SIAE primary 5.4, PRMT1 FP inh -0.9, BSA TAMRA ctr -0.3 and TCR-CD3 conf -0.4.
Screening O=C(O)c1ccc2c(c1)C1C=CCC1C(c1ccncc1)N2 (stereo not given) returned HTRA1 inh 6.1, ABHD4 inh -0.9, TCR-CD3 inh -2.2, SIAE primary 0.6 and PRMT1 FP inh -5.1.
`CCCN(CCC)Cc1c(C(=O)N/N=C/c2ccoc2)nnn1-c1nonc1N` gave HTRA1 inh -24.7, ABHD4 inh -4.0, TCR-CD3 inh -6.9, SIAE primary 1.9 and PRMT1 FP inh -1.1.
`Cc1nc(-c2ccccc2O)n(-c2ccccc2)n1` gave HTRA1 inh -4.6, ABHD4 inh -1.5, TCR-CD3 inh -5.4, SIAE primary 4.6 and PRMT1 FP inh 1.9.
CCCNC(=O)C(Cc1ccccc1)NC(=O)c1ccc(C(F)(F)F)cc1 (stereo not given) was read as HTRA1 inh -3.5, ABHD4 inh 5.0, TCR-CD3 inh 22.1*, SIAE primary -1.7, PRMT1 FP inh -1.4, BSA TAMRA ctr -2.4 and TCR-CD3 conf 4.2.
`O=C(NNS(=O)(=O)c1ccccc1[N+](=O)[O-])c1cc2ccccc2cc1O` gave HTRA1 inh 19.4, ABHD4 inh 24.6, TCR-CD3 inh 19.6*, SIAE primary 5.3, PRMT1 FP inh 5.2, BSA TAMRA ctr -7.7 and TCR-CD3 conf 10.2.
Screening C=CCn1c(-c2ccco2)n[nH]c1=S returned HTRA1 inh 5.5, ABHD4 inh -0.7, TCR-CD3 inh 54.1*, SIAE primary -4.6, PRMT1 FP inh 0.0, BSA TAMRA ctr 1.0 and TCR-CD3 conf -0.1.
`Cc1ccc(OCC(=O)c2c(N)n(C)c(=O)n(C)c2=O)c([N+](=O)[O-])n1` gave HTRA1 inh 5.7, ABHD4 inh 13.1, TCR-CD3 inh 35.6*, SIAE primary 8.6, PRMT1 FP inh 6.2, BSA TAMRA ctr 0.8 and TCR-CD3 conf 26.1*.
Screening CC(C)[C@H](N)c1cn([C@@H](CC(N)=O)C(=O)N2CCNCC2)nn1 returned HTRA1 inh -6.1, ABHD4 inh 7.0, TCR-CD3 inh -5.4, SIAE primary 6.6 and PRMT1 FP inh -0.9.
Screening Cc1ccc[n+](-c2[nH]c(=O)sc2/C=N/NC(=O)c2ccccc2[O-])c1 returned HTRA1 inh 6.3, ABHD4 inh 3.0, TCR-CD3 inh 19.2*, SIAE primary -4.2, PRMT1 FP inh 12.1, BSA TAMRA ctr -13.7 and TCR-CD3 conf 1.0.
Screening CN1CCC(OC(c2ccccc2)c2ccc(Cl)cc2)C1 (stereo not given) returned HTRA1 inh 3.9, ABHD4 inh 3.7, TCR-CD3 inh 30.7*, SIAE primary 2.5, PRMT1 FP inh 3.2, BSA TAMRA ctr -3.1 and TCR-CD3 conf 2.5.
Oc1cccc2ccc(/C=C/c3c(F)cccc3Cl)nc12 was read as HTRA1 inh 16.1, ABHD4 inh 8.7, TCR-CD3 inh -1.5, SIAE primary 4.7 and PRMT1 FP inh 0.0.
Screening CC(C)(C)NC(=S)Nc1ccc(Br)cc1 returned HTRA1 inh 0.2, ABHD4 inh 1.3, TCR-CD3 inh -0.7, SIAE primary 0.6 and PRMT1 FP inh -1.7.
Screening CC(=O)N1CCN(c2ccc(NC(=O)c3cccc(C)c3)cc2)CC1 returned HTRA1 inh 5.2, ABHD4 inh -2.9, TCR-CD3 inh 1.8, SIAE primary 0.6 and PRMT1 FP inh 0.8.
Cc1cc2cc(CNC(=O)c3ccc(S(=O)(=O)N4CCCCC4)cc3)ccc2[nH]1 was read as HTRA1 inh -11.9, ABHD4 inh 24.3, TCR-CD3 inh 19.5*, SIAE primary -1.4, PRMT1 FP inh 3.6, BSA TAMRA ctr -2.4 and TCR-CD3 conf -2.1.
For COC(=O)c1cc(O)c(O)c(O)c1 the results were HTRA1 inh 12.7, ABHD4 inh 12.2, TCR-CD3 inh 22.1*, SIAE primary 7.8, PRMT1 FP inh 3.7, BSA TAMRA ctr -1.0 and TCR-CD3 conf 20.0*.
`N#Cc1ccc(S(=O)(=O)NC(=O)[C@H]2O[C@@H](n3ccc(=O)[nH]c3=O)[C@H](O)[C@@H]2O)cc1` gave ABHD4 inh -3.3, TCR-CD3 inh 5.9, SIAE primary -10.8 and PRMT1 FP inh -4.0.
For O=C(NNC(=O)C1CCN(S(=O)(=O)c2ccccc2)CC1)c1ccccc1O the results were HTRA1 inh -2.5, ABHD4 inh 11.4, TCR-CD3 inh 47.3*, SIAE primary 3.7, PRMT1 FP inh 2.3, BSA TAMRA ctr 5.5 and TCR-CD3 conf 39.7*.
Screening COc1ccc(C(=O)NNC(=S)NC(=O)c2ccc(F)cc2)cc1Br returned ABHD4 inh 3.8, TCR-CD3 inh 19.9*, SIAE primary 0.2, PRMT1 FP inh -10.3, BSA TAMRA ctr -5.1 and TCR-CD3 conf 5.3.
Cc1cc2cc(CNC(=O)c3ccc(S(=O)(=O)N(C)C)cc3)ccc2n1C was read as HTRA1 inh 11.1, ABHD4 inh 14.4, TCR-CD3 inh 25.3*, SIAE primary 14.6, PRMT1 FP inh -0.5, BSA TAMRA ctr 2.9 and TCR-CD3 conf 2.0.
`COc1ccc([C@H]2CC(=O)C[C@@H](CCn3cc(Cc4ccccc4)nn3)O2)cc1` gave ABHD4 inh -3.1, TCR-CD3 inh 23.9*, SIAE primary -1.8, PRMT1 FP inh -5.6, BSA TAMRA ctr 7.5 and TCR-CD3 conf 5.8.
O=C(Cn1nc(-c2ccccc2)c2ccccc2c1=O)Nc1ccc(F)cc1 was read as HTRA1 inh -2.5, ABHD4 inh -3.8, TCR-CD3 inh -3.0, SIAE primary -4.2 and PRMT1 FP inh -7.7.
For O=C(NC(=O)c1ccccc1F)OCc1ccc(Cl)cc1Cl the results were HTRA1 inh -6.1, ABHD4 inh -18.3, TCR-CD3 inh 28.1*, SIAE primary -0.9, PRMT1 FP inh -2.4, BSA TAMRA ctr -0.9 and TCR-CD3 conf 3.4.
